Assays:
HepG2 cells = test: MTT antiproliferative assay, HepG2; assay type: cell-based, human
Procedure, shortened: (§1)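 Cells were pre-incubated 24 h at 37 °C under 5% CO2, then exposed to a range of test compound concentrations dissolved in culture medium. MTT (5 mg mL−1 solution) was added for 4 h and formazan dissolved in DMSO. Absorbance was read at 630 nm. IC50 came from a non-linear curve fit, and growth inhibition was also reported.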

Karpas299 cells = test: MTT antiproliferative assay, Karpas299; assay type: cell-based
Procedure, shortened: as §1

PC-3 cells = test: MTT antiproliferative assay, PC-3; assay type: cell-based; conditions: Homo sapiens, PC-3, read-out: Antiproliferative activity IC50
Procedure, shortened: as §1

MCF-7 cells = test: MTT antiproliferative assay, MCF-7; assay type: cell-based; conditions: Homo sapiens, MCF7, read-out: Antiproliferative activity IC50
Procedure, shortened: as §1

A549 cells = test: MTT antiproliferative assay, A549; assay type: cell-based; conditions: Homo sapiens, A549, read-out: Antiproliferative activity IC50
Procedure, shortened: as §1

Question: Which growth inhibition (HepG2 cells; HepG2, 2 μg mL^−1, MTT) does the source give for `CC1(C)[C@@H](O)CC[C@]2(C)[C@H]3C(=O)C=C4[C@@H]5C[C@@](C)(C(=O)N6CCN(C(=O)c7ccc(Cl)cc7)CC6)CC[C@]5(C)CC[C@@]4(C)[C@]3(C)CC[C@@H]12` [Compound 4i, 3β-Hydroxy-30-(4-(4-chlorobenzoyl)-1-piperazinyl)-olean-12-ene-11,30-dione] here?
Answer: 0.00%

Question: And the growth inhibition (HepG2 cells; HepG2, 20 μg mL^−1, MTT)?
Answer: 19.10%

Question: What about the growth inhibition (Karpas299 cells; Karpas299, 2 μg mL^−1, MTT) of the same molecule?
Answer: 0.00%

Question: What about the growth inhibition (Karpas299 cells; Karpas299, 20 μg mL^−1, MTT) of the same molecule?
Answer: 12.76%

Question: What does the source list for `C[C@@H](Oc1cc(-c2cnn(C3CCNCC3)c2)cnc1N)c1c(Cl)ccc(F)c1Cl` [Crizotinib]?
Answer: IC50 (PC-3 cells): 7.33 µM; IC50 (MCF-7 cells): 4.09 µM; IC50 (HepG2 cells; Homo sapiens, HepG2, read-out: Antiproliferative activity IC50): 10.6 µM; inhibition at 2 µg/mL (HepG2 cells; Homo sapiens, HepG2, read-out: growth inhibition, HepG2, 2 μg mL^−1, MTT): 27.1%; inhibition at 20 µg/mL (HepG2 cells; Homo sapiens, HepG2, read-out: growth inhibition, HepG2, 20 μg mL^−1, MTT): 97.8%; IC50 (A549 cells): 1.49 µM; IC50 (Karpas299 cells; Homo sapiens, KARPAS-299, read-out: Antiproliferative activity IC50): 2.82 µM
